Activity calls are given as the source filed them. The rule behind the calls is not given here.
Columns and labels:
[1] = molecular target: T1, Polyunsaturated fatty acid 5-lipoxygenase (Homo sapiens) (UniProt P09917); experiment: Inhibition of 5-LOX-mediated LTB4 production in human neutrophils using arachidonic acid as substrate at 40 uM preincubated for 10 mins followed by substrate addition measured after 8 mins by enzyme immunoassay relative to control
T1 sequence (whole entry): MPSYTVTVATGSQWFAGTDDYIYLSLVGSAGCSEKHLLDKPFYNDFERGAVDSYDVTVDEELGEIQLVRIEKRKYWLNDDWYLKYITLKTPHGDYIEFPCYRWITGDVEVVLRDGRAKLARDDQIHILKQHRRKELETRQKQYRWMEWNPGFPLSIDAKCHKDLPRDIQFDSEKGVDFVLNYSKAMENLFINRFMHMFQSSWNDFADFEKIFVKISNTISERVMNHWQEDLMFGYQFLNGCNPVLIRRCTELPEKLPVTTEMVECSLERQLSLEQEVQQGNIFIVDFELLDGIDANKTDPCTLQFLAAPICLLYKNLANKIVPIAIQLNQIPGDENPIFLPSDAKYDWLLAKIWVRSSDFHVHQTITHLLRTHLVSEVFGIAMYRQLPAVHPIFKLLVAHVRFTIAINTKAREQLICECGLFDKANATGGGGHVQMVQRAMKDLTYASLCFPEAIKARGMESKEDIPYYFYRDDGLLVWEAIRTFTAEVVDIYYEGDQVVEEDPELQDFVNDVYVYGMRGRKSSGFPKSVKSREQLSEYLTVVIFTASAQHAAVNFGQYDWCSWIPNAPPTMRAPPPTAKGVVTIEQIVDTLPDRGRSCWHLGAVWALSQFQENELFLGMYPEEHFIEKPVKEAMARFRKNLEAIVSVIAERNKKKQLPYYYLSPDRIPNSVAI
Outline: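 Isolated human neutrophils held in HBSS on ice; viability checked by trypan blue. Cells at 3.5×10^6 cells/mL equilibrated 10 min at 37 °C. Flavonoids (0.15–40 μM) pre-incubated 10 min, then A23187 (5 μM) plus arachidonic acid (10 μg/mL) added for 8 min. Stopped with cold methanol and centrifuged 13,000 g, 1 min, 4 °C. LTB4 measured by EIA and expressed as % inhibition of control. NDGA (1 μM) positive control. At least three experiments.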

[2] = molecular target: T2, Seed linoleate 13S-lipoxygenase-1 (Glycine max) (UniProt P08170); experiment: Binding affinity to soybean LOX-1 at 1248 uM by STD-[1H] NMR spectroscopic analysis
T2 sequence (whole entry): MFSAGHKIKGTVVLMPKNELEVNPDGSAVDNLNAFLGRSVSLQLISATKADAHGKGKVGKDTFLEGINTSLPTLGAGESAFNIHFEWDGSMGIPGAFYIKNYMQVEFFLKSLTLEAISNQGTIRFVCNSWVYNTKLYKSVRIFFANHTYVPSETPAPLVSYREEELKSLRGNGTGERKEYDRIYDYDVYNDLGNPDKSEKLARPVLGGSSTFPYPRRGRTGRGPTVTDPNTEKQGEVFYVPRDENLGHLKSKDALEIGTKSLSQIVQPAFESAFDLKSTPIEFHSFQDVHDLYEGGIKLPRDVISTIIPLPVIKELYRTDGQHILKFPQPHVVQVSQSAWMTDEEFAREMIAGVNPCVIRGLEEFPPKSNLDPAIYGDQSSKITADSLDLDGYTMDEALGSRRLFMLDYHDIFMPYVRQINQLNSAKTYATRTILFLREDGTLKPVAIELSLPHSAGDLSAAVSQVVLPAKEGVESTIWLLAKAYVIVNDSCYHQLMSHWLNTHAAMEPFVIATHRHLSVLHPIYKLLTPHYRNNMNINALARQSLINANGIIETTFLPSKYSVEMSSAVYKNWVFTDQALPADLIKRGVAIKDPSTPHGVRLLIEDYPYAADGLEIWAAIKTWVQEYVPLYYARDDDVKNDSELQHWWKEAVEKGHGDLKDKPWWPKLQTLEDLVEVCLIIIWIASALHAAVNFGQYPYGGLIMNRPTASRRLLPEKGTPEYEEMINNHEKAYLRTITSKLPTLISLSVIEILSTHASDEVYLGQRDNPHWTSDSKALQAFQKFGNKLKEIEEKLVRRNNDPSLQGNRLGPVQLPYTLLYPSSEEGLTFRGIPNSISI
Outline: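 STD-1H NMR at 37 °C, 600 MHz, cryoprobe. Lyophilized soybean LOX-1 in Tris buffer (20 mM Tris, 7 mM (NH4)2SO4, 3.5 mM MgCl2, 0.3 mM DTT in D2O, pH 9.0). Ligand added from a 16.6 mM DMSO-d6 stock. Final concentrations: LOX 4 μM, ligand 1248 μM, ratio 300:1. On-resonance saturation at 1.0 ppm; off-resonance reference at 20000 Hz.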

[3] = molecular target: T3, Seed linoleate 13S-lipoxygenase-1 (Glycine max, UniProt P08170); experiment: Mixed noncompetitive type inhibition of soybean LOX-1 using linoleic acid as substrate preincubated for 5 mins followed by substrate addition by Lineweaver-Burk plot analysis
T3 sequence (P08170 whole entry): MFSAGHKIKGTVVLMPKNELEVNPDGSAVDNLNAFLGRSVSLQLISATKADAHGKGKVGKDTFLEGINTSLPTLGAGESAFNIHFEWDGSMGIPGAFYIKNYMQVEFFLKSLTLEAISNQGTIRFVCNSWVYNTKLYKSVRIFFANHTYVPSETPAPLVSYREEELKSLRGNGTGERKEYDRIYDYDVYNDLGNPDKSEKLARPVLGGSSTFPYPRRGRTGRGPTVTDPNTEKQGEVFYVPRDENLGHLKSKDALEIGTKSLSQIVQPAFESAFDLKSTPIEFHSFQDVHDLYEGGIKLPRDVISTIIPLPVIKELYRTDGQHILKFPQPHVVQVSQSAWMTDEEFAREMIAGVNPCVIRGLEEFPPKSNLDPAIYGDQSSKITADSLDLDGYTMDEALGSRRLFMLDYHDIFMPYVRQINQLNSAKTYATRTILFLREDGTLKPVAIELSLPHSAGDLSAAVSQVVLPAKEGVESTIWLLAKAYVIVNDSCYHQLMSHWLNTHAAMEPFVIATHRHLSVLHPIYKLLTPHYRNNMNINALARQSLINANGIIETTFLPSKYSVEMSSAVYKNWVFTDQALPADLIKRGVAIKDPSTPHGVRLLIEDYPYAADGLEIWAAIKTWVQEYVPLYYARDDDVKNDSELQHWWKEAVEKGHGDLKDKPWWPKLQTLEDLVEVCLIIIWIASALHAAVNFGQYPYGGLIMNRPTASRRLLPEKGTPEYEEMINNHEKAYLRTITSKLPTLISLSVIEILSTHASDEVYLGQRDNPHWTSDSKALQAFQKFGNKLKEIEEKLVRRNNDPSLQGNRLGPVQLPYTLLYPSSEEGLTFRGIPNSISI
Outline: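 Soybean LOX-1 (supplied lyophilized) kinetic assay. Enzyme pre-incubated with inhibitor 5 min, then linoleic acid added. Conversion to the cis,trans-hydroperoxide followed at 234 nm at 30 °C with continuous soft shaking. Readings every 30 s for 10 min; rate taken as the 0–3 min slope. Three inhibitor concentrations tested against three substrate concentrations. Inhibition type assigned by nonlinear Michaelis–Menten fitting and Lineweaver–Burk plots. At least four experiments, each in triplicate.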

## O=c1cc(-c2ccc(O)cc2)oc2cc(O)cc(O)c12 [APIGENIN]
[1]
  inhibition: < 50%
[2]
  Activity: Active
[3]
  Ki: 178 µM

From ChEMBL document CHEMBL3102734, “Inhibition of LOX by flavonoids: a structure-activity relationship study” (Eur J Med Chem, 2014)
